From ChEMBL document CHEMBL1124929, “Indolo[2,1-a]isoquinolines. Syntheses, steroid hormone receptor binding affinities, and cytostatic activity” (1990)

Legend:
[1] = molecular target: T1, Estrogen receptor (Mus musculus) (UniProt O08537+P19785); assay: Estrogenic activity in uterotrophic assay in immature mice at 250 ug subcutaneous dose; assay type: functional
How it was run: (§1)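 Immature female NMRI mice, 20 days old, in groups of 6-10, were dosed sc once daily for three consecutive days. Compounds were given in PEG/0.9% saline 1:1; vehicle controls were included. Animals were killed 24 h after the last dose. Uteri were fixed in Bouin solution and the effect was taken as uterine dry weight (mg)/body weight (g) ×100, given as mean ± SD.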

[2] = molecular target: T1, Estrogen receptor (Mus musculus); assay: Inhibition of 0.4 ug estrone-stimulated uterine growth in mice at 250 ug subcutaneous dose; assay type: functional
How it was run: (§2)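 Immature 20-day-old female NMRI mice received sc injections on three consecutive days. Each injection held 0.4 µg estrone plus the compound in PEG/saline 1:1. […] Significance was tested by Mann-Whitney U test.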

[3] = molecular target: T1, Estrogen receptor (Mus musculus); assay: (§3) Estrogenic activity in uterotrophic assay in immature mice at 10.0 ug subcutaneous dose; assay type: functional; how it was run: as §1
[4] = molecular target: T1, Estrogen receptor (Mus musculus); assay: Inhibition of 0.4 ug estrone-stimulated uterine growth in mice at 125 ug subcutaneous dose; p<0.01; assay type: functional; how it was run: as §2
[5] = molecular target: T1, Estrogen receptor (Mus musculus); assay: as §3; assay type: functional; how it was run: as §1; remark: listed apart in the source
[6] = molecular target: T1, Estrogen receptor (Mus musculus); assay: Inhibition of 0.4 ug estrone-stimulated uterine growth in mice at 2 ug subcutaneous dose; assay type: functional; how it was run: as §2
MCF7 [7] = assay: Effect on [3H]thymidine incorporation into MCF-7 human breast cancer cells at 1x10E-6M; assay type: functional
How it was run: (§4)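 Cells were seeded at ~2 × 10⁴ per well, treated from the next day in 0.1% DMSO, with DMSO controls. MCF-7 cells were held in charcoal-stripped NCS for 2 weeks, treated for 5 days and re-dosed on day 4. MDA-MB 231 cells were grown in McCoy 5a/10% NCS and treated for 2 days. At the end, 1 µCi [³H]thymidine per well was added for 2 h. Result is % T/C, mean of three experiments × six dishes.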

[8] = molecular target: T2, Androgen Receptor (Bos taurus) (UniProt Q5EM59); assay: Relative binding affinity(RBA) for 50% displacement of [3H]mibolerone from Androgen receptor compared to testorone
T2 sequence (whole entry): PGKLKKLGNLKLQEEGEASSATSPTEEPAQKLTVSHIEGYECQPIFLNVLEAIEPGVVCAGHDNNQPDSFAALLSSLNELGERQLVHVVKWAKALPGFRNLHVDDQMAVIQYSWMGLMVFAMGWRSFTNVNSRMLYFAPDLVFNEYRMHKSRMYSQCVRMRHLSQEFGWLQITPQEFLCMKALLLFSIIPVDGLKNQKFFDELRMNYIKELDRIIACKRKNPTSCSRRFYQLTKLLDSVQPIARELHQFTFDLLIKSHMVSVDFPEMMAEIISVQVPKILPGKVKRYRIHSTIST
How it was run: (§5)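 Receptor source was calf uterine cytosol (105000g supernatant, 3 mg/mL protein in assay). Buffers were Tris/EDTA pH 7.4, with NaN₃ for ER, molybdate/glycerol for AR, and sucrose for PR. Tracers were 1 nM [³H]estradiol, [³H]mibolerone or [³H]Org 2058. Incubation was at 0–4 °C for 16 h (ER) or 2 h (AR, PR), with 4–6 competitor concentrations. Nonspecific binding used 2 µM of the unlabeled hormone. Separation was by dextran-coated charcoal. RBA is the ratio of IC50 values for hormone and compound ×100, mean of two triplicate experiments.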

[9] = molecular target: T3, Androgen receptor (Mus musculus) (UniProt P19091); assay: Relative effect on seminal vesicle weight in adult and castrated mice supplemented with 0.3 mg TP at 1000 ug dose; assay type: functional, tissue-based
T3 sequence (whole entry): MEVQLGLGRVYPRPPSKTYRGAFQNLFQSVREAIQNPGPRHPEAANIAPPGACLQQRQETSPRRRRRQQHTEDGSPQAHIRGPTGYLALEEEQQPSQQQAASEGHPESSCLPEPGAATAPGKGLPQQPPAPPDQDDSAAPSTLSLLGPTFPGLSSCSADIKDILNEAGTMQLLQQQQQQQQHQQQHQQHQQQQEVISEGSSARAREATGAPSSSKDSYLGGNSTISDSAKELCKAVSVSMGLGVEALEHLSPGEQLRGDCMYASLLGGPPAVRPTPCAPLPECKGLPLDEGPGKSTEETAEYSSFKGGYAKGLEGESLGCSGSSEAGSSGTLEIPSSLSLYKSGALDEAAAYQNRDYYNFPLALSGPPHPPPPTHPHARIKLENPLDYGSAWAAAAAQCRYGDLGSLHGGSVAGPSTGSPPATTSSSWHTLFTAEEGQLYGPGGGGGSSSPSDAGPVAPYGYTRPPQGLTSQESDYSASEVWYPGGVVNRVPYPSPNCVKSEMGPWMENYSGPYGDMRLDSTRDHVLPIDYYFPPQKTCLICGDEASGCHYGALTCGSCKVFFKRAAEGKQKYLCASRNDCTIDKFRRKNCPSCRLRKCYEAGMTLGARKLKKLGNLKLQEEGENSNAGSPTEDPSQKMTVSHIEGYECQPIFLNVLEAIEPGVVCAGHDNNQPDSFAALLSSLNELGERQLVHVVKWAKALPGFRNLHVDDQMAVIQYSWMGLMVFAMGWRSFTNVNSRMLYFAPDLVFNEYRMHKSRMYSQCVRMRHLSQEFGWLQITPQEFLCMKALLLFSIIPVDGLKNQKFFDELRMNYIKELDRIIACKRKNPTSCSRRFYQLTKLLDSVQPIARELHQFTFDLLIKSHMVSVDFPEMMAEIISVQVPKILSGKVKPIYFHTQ
How it was run: (§6)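 Adult male mice, 23–25 g, six per group, were used intact or castrated via the scrotal route under ether 5 days before the test. Castrates received 0.3 mg testosterone propionate daily. Compounds were injected daily in olive oil for nine days. Seminal vesicles were taken 24 h later, fixed in Bouin solution, dried overnight at 100 °C and weighed. Result is organ mg/body g ×100; % inhibition = [1 − treated/control] × 100.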

MCF7 [10] = assay: Effect on hormone-dependent MCF-7 human breast cancer cell proliferation at 5x10E-6M; assay type: functional
How it was run: (§7)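 Cells were plated at about 2 × 10⁴ per well in six-well dishes. MCF-7 cells were grown in modified improved MEM with 5% NCS, switched to charcoal-treated NCS two weeks before the test, and exposed for 5 days with a re-dose on day 4. MDA-MB 231 cells were grown in McCoy 5a with 10% NCS and exposed for 2 days. Compounds were given 1 day after plating in 0.1% DMSO, with DMSO-matched controls. Read-out was cell number as % T/C, mean of three experiments with six dishes.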

[11] = molecular target: T1, Estrogen receptor (Mus musculus); assay: Estrogenic activity in uterotrophic assay in immature mice at 2 ug subcutaneous dose; assay type: functional; how it was run: as §1
MCF7 [12] = assay: Effect on hormone-dependent MCF-7 human breast cancer cell proliferation at 1x10E-5 M; assay type: functional; how it was run: as §7
MCF7 [13] = assay: Effect on [3H]thymidine incorporation into MCF-7 human breast cancer cells at 1x10E-5 M; assay type: functional; how it was run: as §4
[14] = molecular target: T3, Androgen receptor (Mus musculus); assay: Relative effect on seminal vesicle weight in adult and castrated mice at 10 ug dose; assay type: functional, tissue-based; how it was run: as §6
MDA-MB-231 = assay: Effect on [3H]thymidine incorporation into MDA-MB 231 human breast cancer cells at 1x10E-5 M; assay type: functional; how it was run: as §4
[15] = molecular target: Estrogen receptor (Bos taurus) (UniProt Q9XSB5+P49884); assay: Relative binding affinity(RBA) for 50% displacement of [3H]-estradiol from Estrogen receptor compared to 17-beta-estradiol; assay type: protein assay; how it was run: as §5
[16] = molecular target: T1, Estrogen receptor (Mus musculus); assay: Estrogenic activity in uterotrophic assay in immature mice at 50.0 ug subcutaneous dose; assay type: functional; how it was run: as §1

T1 sequence (O08537 whole entry, looked up): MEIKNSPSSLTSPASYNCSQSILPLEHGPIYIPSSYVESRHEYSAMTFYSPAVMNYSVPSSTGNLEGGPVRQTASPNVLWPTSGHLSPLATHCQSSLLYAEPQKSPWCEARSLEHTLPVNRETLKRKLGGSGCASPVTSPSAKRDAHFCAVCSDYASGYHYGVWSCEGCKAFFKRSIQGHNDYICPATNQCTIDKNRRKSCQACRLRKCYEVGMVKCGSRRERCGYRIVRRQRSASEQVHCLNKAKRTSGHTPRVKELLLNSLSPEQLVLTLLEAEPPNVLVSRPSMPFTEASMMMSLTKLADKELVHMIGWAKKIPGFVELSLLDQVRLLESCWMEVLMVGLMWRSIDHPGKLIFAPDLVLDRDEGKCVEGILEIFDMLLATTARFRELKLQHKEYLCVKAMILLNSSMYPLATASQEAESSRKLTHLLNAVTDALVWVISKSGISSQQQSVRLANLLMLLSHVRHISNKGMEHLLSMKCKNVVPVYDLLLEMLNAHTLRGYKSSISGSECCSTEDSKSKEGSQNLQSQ
T1 sequence (P19785 whole entry, looked up): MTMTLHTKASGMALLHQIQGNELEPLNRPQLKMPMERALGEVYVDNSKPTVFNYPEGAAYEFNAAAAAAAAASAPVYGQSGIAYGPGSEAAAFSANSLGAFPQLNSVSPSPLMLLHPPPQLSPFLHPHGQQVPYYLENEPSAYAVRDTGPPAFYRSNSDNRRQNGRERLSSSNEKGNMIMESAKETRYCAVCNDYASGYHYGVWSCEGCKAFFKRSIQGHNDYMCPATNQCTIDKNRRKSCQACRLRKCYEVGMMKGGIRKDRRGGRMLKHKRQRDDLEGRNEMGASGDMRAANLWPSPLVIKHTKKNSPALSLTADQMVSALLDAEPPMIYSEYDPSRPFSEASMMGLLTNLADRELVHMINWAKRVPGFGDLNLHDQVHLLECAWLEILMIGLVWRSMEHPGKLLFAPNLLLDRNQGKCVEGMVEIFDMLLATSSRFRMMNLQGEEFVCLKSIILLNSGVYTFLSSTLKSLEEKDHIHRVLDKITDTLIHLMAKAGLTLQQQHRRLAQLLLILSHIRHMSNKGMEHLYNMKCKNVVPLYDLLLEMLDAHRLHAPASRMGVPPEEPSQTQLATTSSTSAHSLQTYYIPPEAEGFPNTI

Q: For `CCC1Cc2cc(OC(C)=O)ccc2-c2cc3cc(OC(C)=O)ccc3n21` (configuration not stated), which Effect [1] is on record?
A: Its Effect is 53.4.

Q: And the inhibition [2]?
A: The inhibition was 34.1%.

Q: What about the Effect [3] of the same compound?
A: The Effect was 51.

Q: And the inhibition [4]?
A: Its inhibition is 42%.

Q: What about the Effect [5] of the same compound?
A: The Effect was 25.5.

Q: What about the inhibition [6] of the same compound?
A: The inhibition was 7.2%.

Q: And the T/C (MCF7 [7])?
A: The T/C was 25%.

Q: What about the RBA [8] of the same compound?
A: The RBA was 0.23.

Q: And the Relative seminal vesicle weight [9]?
A: Its Relative seminal vesicle weight is 187.

Q: And the T/C (MCF7 [10])?
A: The T/C was 10%.

Q: And the Effect [11]?
A: The Effect was 52.3.

Q: And the T/C (MCF7 [12])?
A: The T/C was 8%.

Q: What about the T/C (MCF7 [13]) of the same compound?
A: Its T/C is 2%.

Q: What about the Relative seminal vesicle weight [14] of the same compound?
A: Its Relative seminal vesicle weight is 132.

Q: What about the T/C (MDA-MB-231) of the same compound?
A: The T/C was 4%.

Q: What about the RBA [15] of the same compound?
A: Its RBA is 17.

Q: And the Effect [16]?
A: The Effect was 45.7.
